Compound activity: PubChem, several laboratories
MC4R barr agon: activates human MC4R beta-arrestin recruitment; P32245; U2OS MC4R beta-arrestin complementation, luminescence; percent of melanotan II response, DMSO zero; activation, % at 8.9 µM; hit rate 0.98% among 360,000; AID 540308;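 active = activation above a per-plate cutoff, the mean activation of sample wells on that plate plus 3 SD, cut at about 8% in these data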
MC4R antag cAMP: antagonists of human melanocortin 4 receptor (MC4R); P32245; MC4R-expressing cells, MTII-stimulated cAMP, LANCE TR-FRET; inhibition, % at 6.5 µM; hit rate 0.48% among 360,000;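 active = inhibition above its plate's cutoff, the mean of tested wells on that plate plus 3 SD, cut at about 29% in these data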;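 also: 0% = Melanotan II alone and 100% = Melanotan II plus saturating MCL0020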
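Material – human MC4R-expressing U2OS cells · Repeats – no replicates · Detection – TR-FRET with Eu-cAMP and labeled anti-cAMP, 671 nm · Times – compound 30 min, challenge 1 h, detection 1 h · Compound – single nominal compound dose of 6.5 µM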
EBI2 antag: antagonists of human EBI2 receptor. P32249. EBI2 beta-arrestin recruitment, luminescence, 7a,25-OHC stimulated. inhibition, % at 5 µM. hit rate 0.81% among 360,000. AID 651636; in the data active = inhibition above about 38%;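 also: enzyme fragment complementation signal reports receptor beta-arrestin coupling in cells; 0% = agonist plus DMSO wells and 100% = wells without agonist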
Target sequence (P32249 whole entry, looked up, the tested form may be a part): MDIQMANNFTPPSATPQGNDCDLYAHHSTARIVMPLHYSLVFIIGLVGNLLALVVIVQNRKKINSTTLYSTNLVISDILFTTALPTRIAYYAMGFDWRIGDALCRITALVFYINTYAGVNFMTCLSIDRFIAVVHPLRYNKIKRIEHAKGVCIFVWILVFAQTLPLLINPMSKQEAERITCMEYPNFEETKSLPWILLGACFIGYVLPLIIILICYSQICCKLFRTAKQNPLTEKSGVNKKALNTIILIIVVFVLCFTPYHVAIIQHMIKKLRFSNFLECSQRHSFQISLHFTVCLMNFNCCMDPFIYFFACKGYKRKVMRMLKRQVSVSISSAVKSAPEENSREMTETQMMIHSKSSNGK
HTR2A ag: mouse HTR2A agonism via beta-arrestin recruitment; P35363; CHO-K1 mHTR2A beta-arrestin complementation, luminescence; percent of 30 µM serotonin response; activation, % at 7.6 µM; hit rate 0.66% among 360,000;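 active = activation above a run cutoff, the mean activation of all tested compounds plus 3 SD, cut at about 14% in these data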;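 also: 0% = plate median of compound wells and 100% = 30 µM serotonin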
MC4R barr ag: human MC4R beta-arrestin agonism confirmation. shares compounds with MC4R barr agon. U2OS MC4R beta-arrestin recruitment, luminescence; scaled DMSO 0%, Melanotan II 100%. activation, % at 8.9 µM. hit rate 31% among 2,400;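 active = mean activation across replicates above the hit cutoff set in the earlier primary screen, cut at about 8% in these data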
MOR-DOR barr ag: counter-screen for MC4R agonists: agonists of mu-delta opioid heterodimer. shares compounds with MC4R barr agon. U2OS PathHunter beta-arrestin, beta-gal luminescence; percent of deltorphin B response, DMSO zero. activation, % at 9.2 µM. hit rate 5.8% among 2,400. AID 602194;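 active = mean activation across replicates exceeds the hit threshold derived in the earlier primary screen, cut at about 18% in these data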;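 also: 100% = deltorphin B at 0.9 µM final and 0% = DMSO alone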
Numbers without * were called inactive; ! = repeats disagree. An excerpt weighted towards active compounds, which were near 2.8% of everything screened.

For O=[N+]([O-])c1ccc(/C=C/c2ccc3cccc([N+](=O)[O-])c3n2)cc1 the results were MC4R barr agon 10*, MC4R antag cAMP 4, EBI2 antag 11, HTR2A ag -7, MC4R barr ag 4 and MOR-DOR barr ag 7.
Screening Cc1ccsc1CNC(=O)C1(C)CCCN1CC(C)C (stereo not given) returned MC4R barr agon -1, MC4R antag cAMP -1, EBI2 antag 4 and HTR2A ag -5.
For Cc1nn(-c2ccccc2)nc1C(=O)Nc1ccc2[nH]ncc2c1 the results were MC4R barr agon 23*, MC4R antag cAMP 7, EBI2 antag 11, HTR2A ag -1, MC4R barr ag 13* and MOR-DOR barr ag 5.
Cc1ccc(-n2nnnc2SCC(=O)Nc2nc(-c3ccc(F)cc3)cs2)cc1C was read as MC4R barr agon 24*, MC4R antag cAMP 3, EBI2 antag -9, HTR2A ag 5, MC4R barr ag 13* and MOR-DOR barr ag 4.
Screening O[C@@H](CNC[C@H](O)c1ccccc1)c1ccccc1 returned MC4R barr agon -1, MC4R antag cAMP 6, EBI2 antag -4 and HTR2A ag 1.
Screening CCn1c(N2CCN(S(=O)(=O)c3ccccc3C(F)(F)F)CC2)nc2ccccc21 returned MC4R barr agon -1, MC4R antag cAMP 1, EBI2 antag 11 and HTR2A ag 8.
COc1ccc(-c2sc3cc(OC)c(OC)cc3c2C#CCO)cc1 was read as MC4R barr agon 18*, MC4R antag cAMP 7, EBI2 antag 10, HTR2A ag -1, MC4R barr ag 16* and MOR-DOR barr ag 15.
`O=c1[nH]c(CN2CCN(Cc3ccccc3)CC2)nc2scc(-c3ccccc3)c12` gave MC4R barr agon -2, MC4R antag cAMP -1, EBI2 antag -2 and HTR2A ag 1.
N#CCCn1cc(C=C(C#N)C#N)c(-c2ccc(Cl)cc2)n1 was read as MC4R barr agon 0, MC4R antag cAMP 2, EBI2 antag 3 and HTR2A ag 1.
O=C(c1ccccc1)N1CCN(Cc2ccccc2)CC1 was read as MC4R barr agon 1, MC4R antag cAMP 12, EBI2 antag -1 and HTR2A ag 3.
Cc1ccc(/C=N/NC(=O)CN2CCN(Cc3ccccc3Cl)CC2)o1 was read as MC4R barr agon -1, MC4R antag cAMP 9, EBI2 antag 25 and HTR2A ag -3.
`c1ccc(SC23CCCCN(CCC2)C32OCCO2)cc1` (stereo not given) gave EBI2 antag 4 and HTR2A ag 2.
`CCN1/C(=C/c2ccc3cc(C)cc(C)c3[n+]2CC)Sc2cc(C)ccc21` gave MC4R barr agon 45*, MC4R antag cAMP -14, EBI2 antag 0, HTR2A ag 1, MC4R barr ag 87* and MOR-DOR barr ag 14.
`O=C(CSc1nnnn1-c1ccccc1)Nc1nsc(-c2ccc(Cl)cc2)n1` gave MC4R barr agon 16*, MC4R antag cAMP 7, EBI2 antag 3, HTR2A ag 6, MC4R barr ag 5 and MOR-DOR barr ag 4.
Cc1cc(SCC(=O)N2CCN(C(=O)c3ccco3)CC2)c(C)cc1Br was read as MC4R barr agon 1, MC4R antag cAMP 7, EBI2 antag 41 and HTR2A ag 4.
Cc1ccc(Sc2nnc(-c3ccccc3)cc2C#N)cc1 was read as MC4R barr agon 13*, MC4R antag cAMP 4, EBI2 antag 1, HTR2A ag -2, MC4R barr ag 3 and MOR-DOR barr ag 6.
O=C(OCC(=O)N1CCCC1=O)C1CCN(S(=O)(=O)c2ccc(Cl)c(C(F)(F)F)c2)CC1 was read as MC4R barr agon 2, MC4R antag cAMP 11, EBI2 antag -7 and HTR2A ag -13.
For CCCc1cc(C(=O)N2CCCN(C)CC2)cs1 the results were MC4R barr agon -2, MC4R antag cAMP 3, EBI2 antag 1 and HTR2A ag 0.
Screening O=C(NCc1ccccc1)N1CCN(c2ccc(F)cc2)CC1 returned MC4R barr agon -1, MC4R antag cAMP 13, EBI2 antag 0 and HTR2A ag 0.
For Brc1ccccc1OCCOc1cccc2cccnc12 the results were MC4R barr agon -1, MC4R antag cAMP -3, EBI2 antag 18 and HTR2A ag -1.
`Cc1cc(C)cc(NC(=S)N2CCN(c3ncc(C(F)(F)F)cc3Cl)CC2)c1` gave MC4R barr agon 17*, MC4R antag cAMP 3, EBI2 antag 7, HTR2A ag 12, MC4R barr ag 4 and MOR-DOR barr ag 3.
For O=C(COC(=O)c1nn(-c2ccccc2C(F)(F)F)cc1O)c1ccc(OC(F)F)cc1 the results were MC4R barr agon 11*, MC4R antag cAMP 0, EBI2 antag -2, HTR2A ag -1, MC4R barr ag 2 and MOR-DOR barr ag 2.
`CC(C)(C)C1CCC(CN2C(Nc3ccccc3)=NC[C@@H]2Cc2ccccc2)CC1` (stereo not given in full) gave MC4R barr agon 14*, MC4R antag cAMP 1, EBI2 antag -4, HTR2A ag -11, MC4R barr ag 11* and MOR-DOR barr ag 16.
For COc1ccc(C(=O)Nc2ccc(OCc3ccccc3)cc2)cc1[N+](=O)[O-] the results were MC4R barr agon 30*, MC4R antag cAMP 0, EBI2 antag -5, HTR2A ag 6, MC4R barr ag 10* and MOR-DOR barr ag 7.
C=CCOc1ccc(/C=C/C(=O)OCC(=O)NCC2CCCCC2)cc1 was read as MC4R barr agon 12*, MC4R antag cAMP 0, EBI2 antag 2, HTR2A ag -3, MC4R barr ag 1 and MOR-DOR barr ag 3.
CCOC(=O)c1ccc(Nc2nc(-c3cccnc3)nc3ccccc23)cc1 was read as MC4R barr agon 57*, MC4R antag cAMP 11, EBI2 antag -5, HTR2A ag -4, MC4R barr ag 0 and MOR-DOR barr ag 7.
Cc1cc(C)n(-c2nc3ccccc3nc2Nc2ccc3[nH]c(=O)[nH]c3c2)n1 was read as MC4R barr agon 19*, MC4R antag cAMP 3, EBI2 antag -11, HTR2A ag 5, MC4R barr ag 9.6* and MOR-DOR barr ag 2.
COc1ccc(/C=C/C(=O)O)cc1 was read as MC4R barr agon 1, MC4R antag cAMP 14, EBI2 antag 1 and HTR2A ag 6.
For O=C(O)/C=C\C(=O)Nc1ccc(Oc2ccccc2)cc1 the results were MC4R barr agon -1, MC4R antag cAMP 3, EBI2 antag 0 and HTR2A ag -1.
